The values below come from ChEMBL document CHEMBL1828611, “Bisphosphonamidate clodronate prodrug exhibits potent anticancer activity in non-small-cell lung cancer cells” (J Med Chem, 2011).

Data set [1] has as its system A549. Nature of the data set: Antiproliferative activity against human A549 cells after 24 hrs by MTS assay. Type of data set: functional, cell-based. The note with it: A549, 24 h. A digest of the protocol: (§1)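 A549 cells were seeded at 1.5 × 10^3 per well, adhered overnight, and treated over 0.2–300 μM (final 1% DMSO). After treatment, MTS was added for 40 min–2 h and A490 read. Absorbance was converted to percent of vehicle control, and IC50 was obtained by nonlinear dose-response fit.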

Data set [2] concerns A549. Nature of the data set: Antiproliferative activity against human A549 cells after 48 hrs by MTS assay. Type of data set: functional, cell-based. The conditions noted are these: A549, 48 h. Put shortly: as §1
In general terms: Formazan colour is commonly taken as a measure of viable cells.

Data set [3] has as its system A549. Nature of the data set: Antiproliferative activity against human A549 cells after 72 hrs by MTS assay. Type of data set: functional, cell-based. The note with it: A549, 72 h. Put shortly:
as §1

Data set [4] concerns A549. In words: Drug uptake in human A549 cells assessed per 10^4 cells at 10 uM after 8 hrs by LC/MS/MS analysis. Type of data set: ADME, cell-based. The conditions noted are these: a549, 8 h. Put shortly:
(§2)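 A549 cells were plated at 1.3 × 10^5 per well in 6-well plates and treated at 0, 10 or 30 μM for 8 h. Cells were washed, trypsinized and counted by trypan blue, and pellets were frozen. Lysates in acetonitrile with temazepam internal standard were analysed by LC-MS-MS on a C18 column (isocratic acetonitrile/water 60:40, 0.1% formic acid). Results are reported as ng/10^4 cells.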

Data set [5] relates to A549. Nature of the data set: Drug uptake in human A549 cells assessed per 10^4 cells at 30 uM after 8 hrs by LC/MS/MS analysis. Type of data set: ADME, cell-based. The note with it: a549, 8 h. Put shortly:
as §2

In data set [6] the test system is A549. In words: Anticancer activity in human A549 cells assessed as decrease in viable cells after 48 hrs by trypan blue exclusion assay. Type of data set: functional, cell-based. The note with it: A549, 48 h. A digest of the protocol:
(§3)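 A549 cells (RPMI 1640, 10% FBS) were plated at 1.7 × 10^4 per well in 12-well plates, adhered overnight, and dosed from 100X DMSO stocks (final 1% DMSO). Floating and trypsinized cells were pooled, mixed 1:1 with 0.04% trypan blue and viable cells counted. Counts were expressed as percent of control per time point; EC50 is the concentration giving a 50% decrease in cell number.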

In data set [7] the test system is A549. Nature of the data set: Anticancer activity in human A549 cells assessed as decrease in viable cells after 72 hrs by trypan blue exclusion assay. Type of data set: functional, cell-based. The conditions noted are these: A549, 72 h. Put shortly:
as §3

The subject of data set [8] is A549. In words: Anticancer activity in human A549 cells assessed as decrease in viable cells after 24 hrs by trypan blue exclusion assay. Type of data set: functional. A digest of the protocol:
as §3

For data set [9], the system named is A549. In words: Ratio of EC50 for human A549 cells after 48 hrs by trypan blue exclusion assay to IC50 for human A549 cells after 48 hrs by MTS assay. Type of data set: functional.
Data set [10] relates to A549. Nature of the data set: Drug uptake in human A549 cells after 8 hrs by LC/MS/MS analysis. The note with it: a549, 8 h. Type of data set: ADME, cell-based. A digest of the protocol:
as §2

For data set [11], the system named is A549. In words: Prodrug conversion in human A549 cells assessed as intracellular formation of methylenebis(hydrogen phosphonate) at 10 to 30 uM after 8 hrs using MTBSTFA by LC/MS/MS analysis. Type of data set: ADME, cell-based. The conditions noted are these: a549, 8 h. Put shortly:
(§4)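 A549 cells, plated at 1.3 × 10^5 per well, dosed for 8 h, PBS-washed, trypsinized, counted by trypan blue, then pellets PBS-washed and frozen at −80°C. Lysate was derivatized with MTBSTFA to tetra-silyl bisphosphonate for 1 h, cooled, diluted 1:5 in acetonitrile, and analysed by LC-MS-MS (C18, isocratic acetonitrile/water 70:30, 0.1% formic acid, 0.2 mL/min). Detection was qualitative.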

Data set [12] deals with A549. Nature of the data set: Cell cycle arrest in human A549 cells assessed as accumulation of cells in G2 phase after 24 hrs measured using propidium iodide staining by FACS analysis. Type of data set: functional, cell-based. (In general: In flow cytometry, cells or beads pass a laser one at a time.)
Data set [13] relates to A549. Nature of the data set: Drug uptake in human A549 cells at 30 uM after 8 hrs using MTBSTFA by LC/MS/MS analysis. Type of data set: ADME, cell-based. The conditions noted are these: a549, 8 h. Put shortly:
as §4

The subject of data set [14] is A549. Nature of the data set: Anticancer activity against human A549 cells assessed as reduction in cell viability after 72 hrs by crystal voilet staining. Type of data set: functional, cell-based. Put shortly: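 A549 cells were plated at 1.7 × 10^4 per well in 6-well plates and dosed from 100X DMSO stocks (final 1% DMSO). After 72 h cells were washed twice with PBS, stained 5–15 min with 0.5% crystal violet in 95% EtOH, rinsed with cold water and air-dried.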

Data set [15] has as its system A549. Nature of the data set: Anticancer activity against human A549 cells assessed as growth inhibition at 10 to 300 uM for 72 hrs followed by 48 hrs incubation after compound wash out. Type of data set: functional, cell-based. A digest of the protocol: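 A549 cells exposed to 10, 30, 100 and 300 μM for 72 h, then washed to remove drug and given fresh drug-free medium; regrowth was checked after a further 48 h.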

Data set [16] concerns A549. In words: Cell cycle arrest in human A549 cells assessed as accumulation of cells in G1 phase at 3 uM after 72 hrs measured using propidium iodide staining by FACS analysis. Type of data set: functional, cell-based. Put shortly: (§5)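 A549 cells were plated at 6.7 × 10^4 per well in 6-well plates and dosed at 0, 3 or 10 μM for 72 h (final 1% DMSO). Cells were fixed in cold 70% ethanol, then stained with 10 μg/mL propidium iodide plus RNase A for 30 min at 37°C.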

Data set [17] relates to A549. In words: Cell cycle arrest in human A549 cells assessed as accumulation of cells in G1 phase at 10 uM after 72 hrs measured using propidium iodide staining by FACS analysis. Type of data set: functional, cell-based. Put shortly:
as §5

Data set [18] relates to A549. In words: Cell cycle arrest in human A549 cells assessed as accumulation of cells in G1 phase at 3 uM after 72 hrs measured using propidium iodide staining by FACS analysis in presence of nocodazole. Type of data set: functional, cell-based.
For data set [19], the system named is A549. Nature of the data set: Anticancer activity against human A549 cells assessed as growth inhibition up to 1 mM by MTS assay. Type of data set: functional, cell-based. Put shortly: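 A549 cells, plated at 1.5 × 10^3 per well and left to adhere overnight, treated for 24, 48 or 72 h with compounds serially diluted in DMSO (1% DMSO final). MTS dye was added for 40 min to 2 h and absorbance read at 490 nm. Values were expressed as percent of vehicle control; IC50 was taken from nonlinear dose-response fitting.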

The source made the active and inactive calls. The rule behind the calls is not given here.

One may read the IC50 as the concentration needed to halve the response being measured. A higher IC50 goes with weaker potency in that assay. By EC50 is commonly meant the concentration that produces a half-maximal response. As for `CN(CCCCCl)P(=O)(CP(=O)(OCc1ccc([N+](=O)[O-])cc1)N(C)CCCCCl)OCc1ccc([N+](=O)[O-])cc1` (stereo unspecified), the figures for the IC50 in the data set with A549 [1], in the data set on A549 [2] and with A549 [3] were 17 µM, 15 µM and 13 µM, respectively. For the same compound, the results for the Drug uptake with A549 [4], in the data set on A549 [5] and with A549 [10] were 68.6 ng, 169.3 ng and “Dose-dependent effect”, respectively. The half-maximal effective concentration (EC50) with A549 [6] turned out to be 24 µM; with A549 [7], 25 µM. For the same compound, the Activity is reported as <50% with A549 [8] and “Active” in the data set on A549 [11]. Moreover, the “Ratio IC50” value with A549 [9] was 1.6.
In the case of `COC(=O)Nc1nc2cc(C(=O)c3cccs3)ccc2[nH]1`, the outcome in the data set on A549 [12] was Active.
For the compound `O=P(O)(O)CP(=O)(O)O` [MEDRONIC ACID], in the data set on A549 [13], the Drug uptake result is given as “Active”.
In the case of `CN(CCCCCl)P(=O)(OCc1ccc([N+](=O)[O-])cc1)C(Cl)(Cl)P(=O)(OCc1ccc([N+](=O)[O-])cc1)N(C)CCCCCl` (stereo unspecified), the concentration for half-maximal inhibition (IC50) was 7.6 µM in the data set with A549 [1], 5.2 µM with A549 [2] and 4.4 µM in the data set on A549 [3]. The EC50 was 19 µM in the data set on A549 [6] and 16 µM with A549 [7]. Further, the Activity in the data set with A549 [8] was 57%. Also, the “Ratio IC50” value in the data set on A549 [9] was determined as 3.6. Besides, the result with A549 [14], with A549 [16], in the data set on A549 [17] and in the data set with A549 [18] was Active. For the same compound, the “growth inhibition (GI)” value with A549 [15] is “Active”.
As to `O=P(O)(O)C(Cl)(Cl)P(=O)(O)O`, the “growth inhibition (GI)” value in the data set on A549 [19] was “inactive”.
